HTR1A agonist: agonists of human 5-HT1a serotonin receptor. 65,000 tested, 0.56% active. activation, % at 10 µM. CHO 5-HT1a Ga15 NFAT-bla reporter, FRET ratio; 0% basal, 100% maximal reference agonist. P08908;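 active = activation above the screen-wide mean activation plus 3 SD, cut at about 19% in these data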
Target sequence (P08908 whole entry, looked up): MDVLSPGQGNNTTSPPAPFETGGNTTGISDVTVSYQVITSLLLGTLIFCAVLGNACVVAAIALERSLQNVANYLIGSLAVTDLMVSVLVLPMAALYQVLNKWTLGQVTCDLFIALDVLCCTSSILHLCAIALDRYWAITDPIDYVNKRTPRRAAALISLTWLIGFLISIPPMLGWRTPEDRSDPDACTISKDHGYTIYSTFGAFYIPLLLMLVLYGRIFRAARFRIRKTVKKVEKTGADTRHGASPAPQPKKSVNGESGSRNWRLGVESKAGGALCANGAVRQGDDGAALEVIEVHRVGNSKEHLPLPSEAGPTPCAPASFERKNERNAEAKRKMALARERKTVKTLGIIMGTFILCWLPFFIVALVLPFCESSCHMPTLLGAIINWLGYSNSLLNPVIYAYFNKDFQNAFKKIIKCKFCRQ
5-HT1A blocker: 5-HT1a (human) receptor antagonism. CHO 5-HT1a Ga15 NFAT-bla reporter, antagonist mode. inhibition, % at 10 µM. 62,000 tested, 0.68% active. AID 612;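 active = inhibition above the mean of all tested compounds plus 3 SD, cut at about 43% in these data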;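 also: receptor stimulated by 5-CT agonist at 100 nM near EC80; beta-lactamase reporter measured by ratiometric fluorescence of a cleavable substrate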
Jurkat tox 60K: reduces viability or proliferation of Jurkat cells | Jurkat E6.1 viability, ATP luminescence, 48 h | inhibition, % at 4 µM | 56,000 tested, 1.2% active | AID 463;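 active = inhibition above the mean inhibition of all tested compounds plus 3 SD, cut at about 28% in these data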
HEK293 NFkB inh: inhibitors of the PMA/ionomycin-induced NF-kB reporter in HEK293 cells; 62,000 tested, 0.21% active; HEK-293 NF-kB luciferase reporter, luminescence; inhibition, % at 3 µM;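 active = inhibition above the mean of all tested compounds plus 3 SD, cut at about 40% in these data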
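Signal: luciferase luminescence; Material: HEK-293 cells with stable firefly luciferase reporter driven by four HIV NF-kB elements; Probe or stimulus: PMA with ionomycin; Replication: tested once; Times: 1 h compound pretreatment, then 16 h stimulation at 37 °C, 5% CO2; Benchmarks: DMSO and 10 µM reference inhibitor; Evaluation: per-plate % inhibition versus controls.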
HTR1E antagonist: 5-HT1E (human) receptor antagonism; P28566; CHO 5-HT1E Ga15 NFAT-bla reporter, FRET, antagonist; inhibition, % at 6 µM; 65,000 tested, 0.99% active; AID 571;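 active = inhibition above a set limit, the mean inhibition across every tested compound plus 3 SD, cut at about 29% in these data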;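 also: signal is the 460 over 535 nm emission ratio of beta-lactamase substrate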
HTR1E agonist: activates the human 5-HT1E serotonin receptor. activation, % at 6 µM. AID 574. CHO 5-HT1E Ga15 NFAT-bla reporter, FRET; 0% DMSO wells, 100% control agonist wells. 65,000 tested, 0.69% active. P28566;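 active = activation above a set limit, the screen-wide mean activation plus 3 SD, cut at about 8.5% in these data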
Numbers stand for hits; n = inactive; x = not tested or not shown. Compounds with a hit are over-represented: about 3.3% of the library has one in this group of screens.

SMILES	HTR1A agonist	5-HT1A blocker	Jurkat tox 60K	HEK293 NFkB inh	HTR1E antagonist	HTR1E agonist
COc1cc2c(=O)n(-c3ccc(C)cc3)c(=O)n(CC(=O)c3ccc4c(c3)OCO4)c2cc1OC	n	n	n	n	n	n
O=C(O)CCCC(=O)Nc1ccccc1C(=O)N1CCCC1	n	n	n	n	n	n
N=c1c2c(n(Cc3ccc(F)cc3)c3c1CCC3)CCC2	n	n	n	n	n	n
COc1cc(OC)c2c(C)c(Cl)c(=O)oc2c1	n	n	n	n	n	n
CCOc1ccc2cc(S(=O)(=O)N3CCOCC3)ccc2c1	n	n	n	n	n	8.7
COCCn1c(-c2cc(OC)c(OC)c(OC)c2)nc2oc3ccccc3c(=O)c2c1=O	n	n	n	n	n	n
Cc1cc(C(=O)NCc2cccnc2)n(-c2ccccc2)n1	n	n	n	n	n	n
CCCCOc1ccc(C(=O)Nc2ccc(N3CCN(C)CC3)cc2)cc1	n	n	n	n	n	15.1
COc1ccc(-n2c(NC(=O)c3ccco3)c(C#N)c3nc4ccccc4nc32)cc1	22.1	n	n	n	n	n
CC(=O)c1coc2ccc(OCCN3CCCCC3)cc12	n	n	n	n	n	n
N#Cc1c(N)nc(-c2ccccc2)nc1-c1ccccc1	n	n	n	n	29.6	n
CCCCn1c(=O)[nH]c(=O)c2c1nc(-c1ccncc1)n2CCOC	270	n	n	n	n	n
O=C(Cc1cccs1)NCCn1ccc2ccccc21	n	n	n	n	n	n
Cc1cc(=O)oc(C)c1C(=O)NCCCN1CCN(c2ccccc2F)CC1	n	77.3	x	n	n	27.9
COc1cccc(C2NC(=O)NC(O)(C(F)(F)F)C2C(=O)c2cccnc2)c1OC (stereo not drawn)	n	n	n	n	n	n
COc1ccc(CCNC(=O)c2ccncc2)cc1OC	n	n	n	n	n	n
COc1ccc(Cl)cc1NS(=O)(=O)c1ccc(S(=O)(=O)N2CCCC2)cc1	n	n	n	n	n	n
CCN(CC)c1ccc(NC(=O)C2CCCN(S(=O)(=O)c3cccnc3)C2)c(C)c1 (stereo not drawn)	n	n	n	n	32	n
Cn1c(C(=O)NCCCN2CCOCC2)cc2c(=O)n(C)c3ccccc3c21	n	n	n	n	n	n
O=C(Cc1cccs1)Nc1nc2c(s1)CCCC2	n	n	38	46	n	n
COc1cc(NS(=O)(=O)c2ccc(C)cc2)c2ncccc2c1	n	67	79	n	67	n
CC(=O)Oc1ccc(Oc2ccc(-c3noc(C)n3)cc2)cc1	n	n	34.2	n	n	n
CC(C)Cn1c(N)c(C(=O)CSc2ccc3c(c2)OCCO3)c(=O)n(C)c1=O	n	n	35.5	n	n	n
C=CCN1C(=Nc2cccnc2)SCC1(O)c1ccc(C)cc1 (stereo not drawn)	n	n	39.2	n	n	n
CC(C)N(CCCNC(=O)C1CCN(S(=O)(=O)N2CCOCC2)CC1)Cc1ccccc1	n	n	n	n	n	n
SMILES	HTR1A agonist	5-HT1A blocker	Jurkat tox 60K	HEK293 NFkB inh	HTR1E antagonist	HTR1E agonist
COc1ccc(C2=Nn3c(nnc3-c3ccccc3OC)SC2)cc1OC	n	75.1	99.2	46.9	87.0	n
COc1ccccc1N1CCN(C(=O)CSc2nnc3n2C(C)(C)Cc2ccccc2-3)CC1	n	n	60.5	n	n	n
CCOc1ccc(C2=Nn3c(nnc3-c3ccccn3)SC2)cc1	n	x	x	x	n	n
COc1cc(NC(=O)CSCc2cnn(-c3ccccc3)c2-n2cccc2)cc(OC)c1	n	n	n	n	n	n
Cc1cccnc1NCc1ccc(O)c2ncccc12	n	n	n	n	51	n
CCOC(=O)Cc1nnc(NC(=O)CSc2nnc3c4ccccc4n(C)c3n2)s1	n	n	n	n	n	n
Clc1cccc(-c2cc3nc4c(c(N5CCOCC5)n3n2)CCCC4)c1	n	n	x	n	n	n
COC(=O)c1ccc(CSc2nnc(-c3ccncc3)n2Cc2ccccc2)o1	n	n	n	n	n	n
CC1Cc2cc(-c3csc(NC(=O)Cc4cccs4)n3)ccc2N1S(C)(=O)=O (stereo not drawn)	n	n	74	n	n	n
CCCCSc1nc(C)c(CC(=O)O)c(=O)[nH]1	n	n	n	n	n	n
O=C(CSC1=NCCS1)Nc1ccnc2ccccc12	n	n	29	n	n	n
Cc1cc(N2C3CCC2CC(O)(c2ccc(F)cc2)C3)nc(-c2ccccc2)n1 (stereo not drawn)	n	43.1	n	n	n	n
CCCCn1c(CN(C)Cc2ccccc2)nc2c1c(=O)n(C)c(=O)n2C	n	n	36	n	n	n
O=C(O)CCCCCNCc1ccncc1	n	n	x	n	n	n
Nc1c(NCc2ccccc2F)c(=O)[nH]c(=O)n1Cc1ccccc1	81.1	n	x	n	n	n
Cc1sc2ncnc(SC(C)C#N)c2c1C (stereo not drawn)	n	n	n	n	31	n
CCCOC(=O)CSc1nc(N)c(C#N)c(CC)c1C#N	n	n	n	n	n	n
CCc1nnc(NC(=O)CSc2nnc(-c3ccccc3O)n2-c2ccc(C)cc2C)s1	n	n	80	n	n	n
COC(=O)CNc1nc(C2CC2)nc2c1nnn2Cc1ccccc1Cl	n	n	n	n	n	n
Cc1cc(C)nc(NCCCc2ccccc2)n1	n	n	n	n	n	n
COc1c(S(=O)(=O)n2nc(C)cc2C)ccc(Cl)c1Cl	n	n	n	n	n	n
CCCOc1ccccc1C1CC(=O)Nc2cc3c(cc21)OCCO3 (stereo not drawn)	n	75	98	47	71	n
CC(C)CCn1c(CN2CCN(C(=O)c3ccco3)CC2)nc2c1c(=O)n(C)c(=O)n2C	57	n	n	n	n	n
CC(C)CCn1cnc2c(cnn2-c2ccc(Cl)cc2)c1=O	n	n	n	n	n	n
COC(=O)c1cn(C(=O)c2ccco2)c2ccccc12	n	n	n	n	n	n
SMILES	HTR1A agonist	5-HT1A blocker	Jurkat tox 60K	HEK293 NFkB inh	HTR1E antagonist	HTR1E agonist
CCOc1ccccc1NC(=O)N1CCCC1C(=O)Nc1ccc(NC(C)=O)cc1 (stereo not drawn)	n	n	n	n	n	n
CC(=O)Nc1ccc(NC(=O)CSC2=NCCS2)cc1	n	n	n	n	n	n
Cn1c(C(=O)NCCCN2CCN(c3ccccc3F)CC2)cc2c(=O)n(C)c3ccccc3c21	n	72.6	n	n	n	18.3
CCN1CCCC1CNC(=O)c1nn(-c2ccc(C)cc2)c(=O)c2c1c1ccccc1n2C (stereo not drawn)	n	n	n	n	n	37.1
CC(C)Cn1c(N)c(C(=O)COC(=O)c2ccc3c(c2)OCCO3)c(=O)n(C)c1=O	n	n	n	n	n	n
N#CC1=C(N)Oc2c(oc(CO)cc2=O)C12C(=O)Nc1ccc(Cl)cc12 (stereo not drawn)	n	n	n	n	n	n
